procasp7 counter: activates human procaspase-7, counter-screen for procaspase-3 activators. AID 463210. P55210. 330,000 tested, 0.093% active. activation, % at 8.5 µM. recombinant procaspase-7, Ac-DEVD-pNA absorbance 405 nm; D23A/D198A/D206A triple mutant, cannot self-cleave; scale: DMSO 0, 5 µM enzyme 100;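 active means percent activation above the screen-wide mean plus 3 SD, cut at about 25% in these data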
Target sequence (P55210 whole entry D23A/D198A/D206A): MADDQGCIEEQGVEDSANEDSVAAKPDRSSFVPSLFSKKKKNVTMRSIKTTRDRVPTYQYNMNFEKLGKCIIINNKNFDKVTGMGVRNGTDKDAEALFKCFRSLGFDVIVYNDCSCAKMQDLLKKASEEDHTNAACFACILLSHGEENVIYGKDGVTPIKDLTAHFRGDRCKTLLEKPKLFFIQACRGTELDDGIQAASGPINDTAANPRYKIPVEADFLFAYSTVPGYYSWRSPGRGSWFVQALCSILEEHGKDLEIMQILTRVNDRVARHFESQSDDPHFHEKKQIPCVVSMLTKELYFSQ
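signal = Epi-absorbance of released pNA at 405 nm, two timepoints | assay system = Uncleavable procaspase-7 mutant enzyme | reagent = Ac-DEVD-pNA substrate, 400 µM as added | times = 1 h enzyme–compound preincubation and 2 h substrate reaction, both 25 °C | benchmarks = low DMSO alone, high DMSO plus 5 µM PC-7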
FXN GAA850 act: frataxin GAA850 promoter activation | activation, % at 6 µM | 360,000 tested, 0.56% active | HEK293 lucGAA850 FXN promoter luciferase reporter, 24 h; percent of 10 µM SAHA response | AID 540364;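 active means activation above the average of all compounds screened plus 3 SD, cutoff fixed separately per campaign, cut at about 7.5% in these data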;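 further: 0% = DMSO wells and 100% = 10 µM SAHA wells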
Rce1 inhib: yeast Ras-converting enzyme inhibition; yeast membranes, quenched prenylated peptide cleavage fluorescence; calls only; 290,000 tested, 0.27% active;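 active means fall in fluorescence gain of 50% or more versus controls, with final raw signal at or below 3038400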;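 further: plate controls were neutral control wells for no effect and wells lacking membranes for full effect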
proCasp3 act: activators of human procaspase-3. P42574. recombinant procaspase-3 D3A, Ac-DEVD-pNA absorbance 405 nm. activation, % at 8.5 µM. 330,000 tested, 0.11% active. AID 463141;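 active means activation above the mean of all tested compounds plus 3 SD, cut at about 21% in these data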;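 further: 0% = DMSO alone and 100% = DMSO wells spiked with extra 5 µM PC-3 D3A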
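material = Procaspase-3 D3A mutant | probe or stimulus = Ac-DEVD-pNA | compound = single dose, 8.5 µM nominal compound, 0.8% DMSO | timing = 1 h preincubation, 2 h reaction | measured by = 405 nm absorbance of p-nitroaniline, reads at 0 and 120 min | benchmarks = DMSO-only low control, 5 µM PC-3 D3A high control | repeats = singlicate, each compound tested once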
Lipid droplet: hepatic lipid droplet formation modulation. AML12 mouse hepatocytes, oleate lipid droplets, BODIPY imaging. inhibition, % at 6.5 µM. 240,000 tested, 0.4% active. AID 1656;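 active means lipid droplet intensity inhibited by at least 50%, with more than 500 cells counted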
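System: AML12 hepatocytes (mouse). Probe or stimulus: oleic acid at 100 µM to induce lipid droplet formation. Times: overnight treatment with compound plus oleate. Detection: Image-based BODIPY and DAPI two-channel analysis. Evaluation: percent inhibition of filter-corrected integrated lipid droplet intensity per well.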
p-CIP stab down: lowers stability of the mouse p/CIP coactivator protein; Q05BA5; F442A p/CIP-EGFP cells, EGFP fluorescence, 16 h; decrease of EGFP signal, % at 10 µM; 290,000 tested, 0.01% active; AID 1984;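 active means EGFP signal decrease of at least 30% at 10 µM or well 3 SD below plate mean, unless failing retest; inactive means the rest, including hits failing retest or dose response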
GAA30 FXN cntr: GAA30 FXN promoter activation counter-screen; AID 588350; activation, % at 6 µM; shares compounds with FXN GAA850 act; HEK293 lucGAA30 FXN promoter luciferase, 24 h; DMSO = 0%, 5 µM ipriflavone = 100%; 1,900 tested, 66% active;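 active means mean activation above the mean of solvent-only control wells plus 3 SD, cut at about 22% in these data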;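 further: counterscreen of GAA850 promoter hits where activity marks nonselective or luminescence artifacts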
FXN GAA850 conf: GAA850 FXN promoter activation confirmation; shares compounds with FXN GAA850 act; HEK293 lucGAA850 FXN promoter luciferase reporter, 24 h; 100% = activation by SAHA; activation, % at 6 µM; 1,900 tested, 86% active; AID 588351;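 active means mean activation above a set limit taken from the primary screen, cut at about 8% in these data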;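 further: 0% = DMSO wells and 100% = 10 µM SAHA wells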
* hit, by the source's call; i = inactive; / = no result shown. Rows were chosen to be rich in hits. Some 1.2% of all compounds tested hit in one or more screens of this group.

SMILES	procasp7 counter	FXN GAA850 act	Rce1 inhib	proCasp3 act	Lipid droplet	p-CIP stab down	GAA30 FXN cntr	FXN GAA850 conf
O=C(Nc1nnc([C@H]2C[C@H](O)[C@@H](CO)O2)s1)Nc1ccccc1Oc1ccccc1	/	-1.6	/	/	/	/	/	/
O=C(N/N=C/c1sc(N2CCOCC2)nc1-c1ccccc1)c1ccccc1F	-4.7	/	i	3.4	-12.0	-18.6	/	/
C=CCN1C(=O)c2cccc3c(N4CCCCC4)ccc(c23)C1=O	-10.9	3.8	i	-5.6	-17.1	-405.0	/	/
COc1cccc(-c2ccc(NC(=O)C3CCCN(Cc4nccn4C)C3)cc2)c1 (centres undefined)	3.7	-0.7	i	-9.6	-4.6	4.8	/	/
CN(CCc1ccccc1)C(=O)c1cccc(NC(=O)Cc2cccc(NC(=O)C3CCN(C(=O)c4ccccc4)CC3)c2)c1	/	-1.4	/	/	/	/	/	/
CC(=O)N1CCc2cc(NC(=O)C3(C)CCN3Cc3ccccc3Cl)ccc21 (centres undefined)	/	-5.3	/	/	/	/	/	/
COc1ccc2cc3cc(C(=O)N4CCCCC4C)oc3nc2c1 (centres undefined)	9.0	8.0*	i	3.7	-0.3	-5.4	121.8*	38.2*
CN(C)c1cc(-c2cccc(C(F)(F)F)c2)oc(=O)c1Cl	17.4	-0.5	i	0.9	/	/	/	/
COc1ccc(NS(=O)(=O)c2ccc(F)c(F)c2F)cc1S(=O)(=O)N1CCOCC1	-1.2	-1.4	/	5.6	/	/	/	/
c1ccc2oc(-c3ccn[nH]3)cc2c1	4.8	8.0*	i	1.8	-10.9	-3.0	121.8*	38.4*
O=C(Nc1ccccc1-c1ccccc1)c1cnccn1	-3.9	9.0*	i	3.3	/	-6.0	41.3*	22.1*
Cn1c(NC(=S)Nc2ccccc2)nc2ccccc21	-27.4	8.2*	i	-5.8	0.2	9.5	84.9*	27.3*
CC(C)c1ccc(NC(=O)COC(=O)C2CCCCC2)cc1	1.8	0.1	/	7.7	/	/	/	/
O=C(OCC(=O)N(CCc1ccccc1)Cc1ccccc1)c1cccc(S(=O)(=O)N2CCOCC2)c1	/	-2.3	/	/	/	/	/	/
